Measurements from PMC4486263 (Journal of biomolecular screening, 2014).
Entries after “also recorded” stand apart in the source; their conditions may differ.

Columns and labels:
[1] = target: CtBP1-E1A peptide interaction (Homo sapiens, UniProt Q13363); assay: Fluorescence polarization assay with FITC-labeled E1A 14-mer peptide; type: binding; settings: for disruption of the CtBP1-peptide interaction (in words): up to 100 μM
Six1-Eya2 interaction = target: T1, Six1-Eya2 interaction (Homo sapiens, UniProt O00167+Q15475); assay: Counterscreen AlphaScreen assay, Six1-Eya2; type: binding; settings: 20 nM to 50 μM
T1 sequence (Q15475 1-284): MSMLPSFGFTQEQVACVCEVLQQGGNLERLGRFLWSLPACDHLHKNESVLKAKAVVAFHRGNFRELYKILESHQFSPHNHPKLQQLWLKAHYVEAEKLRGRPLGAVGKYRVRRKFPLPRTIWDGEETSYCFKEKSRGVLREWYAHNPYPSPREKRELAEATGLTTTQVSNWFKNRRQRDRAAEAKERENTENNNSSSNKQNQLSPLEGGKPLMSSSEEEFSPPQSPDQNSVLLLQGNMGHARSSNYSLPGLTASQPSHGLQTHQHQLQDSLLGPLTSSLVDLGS
T1 sequence (O00167 1-538): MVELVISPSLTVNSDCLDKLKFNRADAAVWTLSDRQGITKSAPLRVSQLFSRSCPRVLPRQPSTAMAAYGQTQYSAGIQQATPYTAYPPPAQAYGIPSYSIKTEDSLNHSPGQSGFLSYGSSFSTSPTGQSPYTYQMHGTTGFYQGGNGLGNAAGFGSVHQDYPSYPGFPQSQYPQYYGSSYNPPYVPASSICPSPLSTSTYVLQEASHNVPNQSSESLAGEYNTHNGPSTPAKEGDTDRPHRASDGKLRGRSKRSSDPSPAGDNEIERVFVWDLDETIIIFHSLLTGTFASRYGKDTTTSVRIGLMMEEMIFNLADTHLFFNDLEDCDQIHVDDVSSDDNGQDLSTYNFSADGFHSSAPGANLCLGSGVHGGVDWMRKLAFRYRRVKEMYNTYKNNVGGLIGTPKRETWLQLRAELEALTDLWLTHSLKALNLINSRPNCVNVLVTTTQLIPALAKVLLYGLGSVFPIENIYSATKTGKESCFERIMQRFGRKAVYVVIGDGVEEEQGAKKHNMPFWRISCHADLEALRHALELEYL
Summary of the method: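 Counterscreen AlphaScreen with 200 nM 6xHis-Eya2 and GST-Six1 in 50 mM Tris pH 8.0, 250 mM NaCl, 0.05% BSA, 0.02% Tween-20. Test compound was added at 20 nM to 50 μM. Glutathione donor and Ni-chelate acceptor beads were added from a 25 ng/μL (each) bead solution. Incubated 2 h at 25 °C, then read in AlphaScreen mode.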

lactate dehydrogenase = assay: Lactate dehydrogenase enzymatic assay; type: biochemical
Summary of the method: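 Lactate dehydrogenase at 5 nM in PBS with 100 μM NADH. Incubated with 5 μM pyruvate or varying test compound concentrations for 1 min at 30 °C. NADH consumption monitored spectrophotometrically at 340 nm; activity as nmol/min/mg protein.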

CtBP1-E1A interaction [2] = target: T2, CtBP1-E1A interaction (Homo sapiens, UniProt Q13363); assay: Competitive ELISA; type: binding; settings: read-out: IC50, disruption of the CtBP1-E1A interaction
Summary of the method: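 Plates coated with His-tagged CtBP1 (E. coli-expressed, Ni-affinity then size-exclusion purified) in 50 mM Tris pH 8.0, 250 mM NaCl, 1 h at 25 °C. Blocked 1 h with 1% BSA/0.05% Tween-20 in 50 mM Tris pH 8.0, 250 mM NaCl, 1 mM TCEP. GST-Ad5 E1A was added with increasing test compound concentrations in triplicate for 1 h at 25 °C. Detection used rabbit anti-GST (1:1500), then goat anti-rabbit (1:2500), 1 h each, and ABTS absorbance.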

CtBP1-E1A interaction [3] = target: T2, CtBP1-E1A interaction; assay: CtBP1-E1A AlphaScreen assay; type: binding; settings: for disruption of the CtBP1-E1A interaction (in words): up to 100 μM
[4] = system: CtBP1-mediated repression of the E-cadherin promoter; assay: E-cadherin promoter luciferase reporter assay in H1299 cells; type: cell-based; settings: 18 hrs, normalized to Renilla
Summary of the method: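 H1299 cells were seeded at 2000 cells/well and adhered overnight. FuGENE 6 transfection used 30 ng/well pGL3-E-cadherin promoter plus 10 ng/well Renilla luciferase. After 10 h, cells were treated with varying test compound concentrations for a further 18 h. Passive lysis, then dual-luciferase measurement with Firefly normalised to Renilla.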

NCI 60 tumor-cell panel = settings: ref http://dtp.nci.nih.gov/; cited from earlier work
[5] = system: MEF3 promoter (SIX1 transcriptional complex); assay: MEF3 promoter luciferase reporter assay in H1299 cells; type: cell-based; settings: 18 hrs, normalized to Renilla
Summary of the method: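 H1299 cells were seeded at 2000 cells/well and adhered overnight. FuGENE 6 transfection used 60 ng/well pGL3-MEF3 promoter, 40 ng/well Six1, 30 ng/well Eya2 and 14 ng/well Renilla luciferase. After 10 h, cells were treated with varying test compound concentrations for 18 h. Dual-luciferase read-out after passive lysis, with Firefly normalised to Renilla.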

CtBP1 = CtBP1 (Homo sapiens, UniProt Q13363); assay: CtBP1 enzymatic assay; type: biochemical; settings: NADH oxidation, 340 nm
Summary of the method: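 E. coli-expressed His-CtBP1 (2 μM) in PBS with NADH. Test compound was added at increasing concentrations in 100 μL reactions after a 2 min incubation at 30 °C. Substrate reduction followed as NADH disappearance at 340 nm by spectrophotometer. Activity expressed as nmol NADH/min/mg protein.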

In the case of `CCCCc1ccc(C(=O)O)nc1` [fusaric acid], the “disruption of the CtBP1-peptide interaction (in words)” value [1] is reported as “inactive; also recorded: unable to disrupt” and the “inhibition of the Six1-Eya2 interaction” value (Six1-Eya2 interaction) is reported as “did not inhibit”.

In the case of `CC(=O)C(=O)O` [pyruvate], the “LDH activity with substrate” value (lactate dehydrogenase) is reported as 9680 ± 558 nmol/min/mg protein.

With `CCCn1c(=O)c2[nH]c(C3CCCC3)nc2n(CCCOC(=O)c2ccc(S(=O)(=O)F)cc2)c1=O` [FSCPX] the “disruption of the CtBP1-peptide interaction (in words)” value [1] was “inactive; also recorded: unable to disrupt” and the “inhibition of the Six1-Eya2 interaction” value (Six1-Eya2 interaction) was “did not inhibit”.

For `O.c1cnc2c(c1)ccc1cccnc12` [10-phenanthroline monohydrate], the “inhibition of the Six1-Eya2 interaction” value (Six1-Eya2 interaction) was “efficiently inhibited”.

With `O=C1c2ccccc2C(=O)c2c(NCCc3ccc(O)cc3)ccc(NCCc3ccc(O)cc3)c21` [JFD00244] the “inhibition of the Six1-Eya2 interaction” value (Six1-Eya2 interaction) was “efficiently inhibited”.

In the case of `O=C1C(SCCO)=C(SCCO)C(=O)c2ccccc21` [NSC95397], the IC50 (CtBP1-E1A interaction [2]) is reported as 10 ± 1.3 µM, the IC50 (CtBP1-E1A interaction [3]; read-out: IC50, inhibition of the CtBP1-E1A interaction) is reported as 2.9 µM and the “disruption of the CtBP1-E1A interaction (in words)” value (CtBP1-E1A interaction [3]) is reported as “able to disrupt the interaction; also recorded: efficiently inhibits”. The “inhibition of LDH (pyruvate reduction)” value (lactate dehydrogenase; 5 μM pyruvate, up to 100 μM compound) was “did not significantly inhibit; also recorded: unable to detect any inhibition; also recorded: unable to inhibit”, the “substrate of LDH (NADH consumption without pyruvate)” value (lactate dehydrogenase; increasing concentrations, no pyruvate) was “nor did it exhibit significant consumption of NADH; also recorded: did not detect a significant loss in NADH levels” and the “luciferase activity, E-cadherin promoter” value [4] was “able to disrupt CtBP-mediated transcriptional repression; also recorded: increased with increasing concentrations; also recorded: can reverse CtBP-mediated transcriptional repression”. For the same compound, the IC50 ([1]; read-out: IC50, CtBP1-E1A peptide interaction, 3 μM CtBP1, 5 nM FITC-E1A peptide) was 0.61 ± 0.12 µM, the “disruption of the CtBP1-peptide interaction (in words)” value [1] was “able to disrupt the interaction; also recorded: efficiently inhibits” and the “average GI50s over all cell lines” value (NCI 60 tumor-cell panel) was 1.04 µM. The “luciferase activity, MEF3 promoter” value [5] was “unaltered; also recorded: has no effect”, the “inhibition of the Six1-Eya2 interaction” value (Six1-Eya2 interaction) was “did not inhibit; also recorded: does not inhibit; also recorded: did not detect a loss of AlphaScreen signal” and the “maximal activity as CtBP1 substrate” value (CtBP1) was 28.5 ± 4.9 nmol/min/mg protein.

For `Nc1c(S(=O)(=O)O)cc(Nc2ccc(Nc3nc(Cl)nc(Nc4cccc(S(=O)(=O)O)c4)n3)c(S(=O)(=O)O)c2)c2c1C(=O)c1ccccc1C2=O` [reactive blue 2], the “inhibition of the Six1-Eya2 interaction” value (Six1-Eya2 interaction) was “efficiently inhibited”.

In the case of `CSCCC(=O)C(=O)O` [MTOB, 4-methylthio-2-oxobutanoic acid], the “disruption of the CtBP1-E1A interaction (in words)” value (CtBP1-E1A interaction [3]) is reported as “ineffective at disrupting the interaction; also recorded: unable to inhibit; also recorded: unable to affect the protein interaction” and the “disruption of the CtBP1-peptide interaction (in words)” value [1] is reported as “ineffective at disrupting the interaction; also recorded: unable to inhibit”.

For `O=C1O/C(=C/Br)CCC1c1cccc2ccccc12` (centres unmarked) [bromoenol lactone], the “inhibition of the Six1-Eya2 interaction” value (Six1-Eya2 interaction) was “efficiently inhibited”.
